Assay results reported in ChEMBL document CHEMBL2346617, “Euryspongins A-C, three new unique sesquiterpenes from a marine sponge Euryspongia sp” (Bioorg Med Chem Lett, 2013).
Active and inactive are the calls of the source. The rule behind the calls is not given here.

Assays:
[1] = biological target: T1, Tyrosine-protein phosphatase non-receptor type 1 (Homo sapiens, UniProt P18031); test: Inhibition of PTP1B (unknown origin)
T1 sequence (P18031 whole entry): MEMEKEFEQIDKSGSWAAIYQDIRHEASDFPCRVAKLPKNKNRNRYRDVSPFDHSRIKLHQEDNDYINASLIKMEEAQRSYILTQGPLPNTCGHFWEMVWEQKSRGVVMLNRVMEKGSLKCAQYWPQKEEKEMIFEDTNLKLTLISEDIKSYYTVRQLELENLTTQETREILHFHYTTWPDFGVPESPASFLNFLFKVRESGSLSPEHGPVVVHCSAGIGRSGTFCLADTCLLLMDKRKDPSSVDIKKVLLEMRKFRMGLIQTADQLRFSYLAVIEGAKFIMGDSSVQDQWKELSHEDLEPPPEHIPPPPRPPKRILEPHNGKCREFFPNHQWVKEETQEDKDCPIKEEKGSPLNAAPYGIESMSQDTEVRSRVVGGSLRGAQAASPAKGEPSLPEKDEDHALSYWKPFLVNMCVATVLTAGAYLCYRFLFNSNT

Jurkat = test: Antiproliferative activity against human Jurkat cells at 45 uM; assay type: functional, cell-based
Outline: (§1)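 Proliferation of human cancer cell lines HCT-15 (colon) and Jurkat (T-cell lymphoma) was tested at a single concentration of 45 μM per compound.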

HCT-15 = test: Antiproliferative activity against human HCT15 cells at 45 uM; assay type: functional, cell-based; outline: as §1
[2] = biological target: T2, Tyrosine-protein phosphatase non-receptor type 1 (Homo sapiens) (UniProt P18031); test: Inhibition of PTP1B (unknown origin) at 35 to 40 uM
T2 sequence (whole entry): T1 sequence (P18031 whole entry)

Structure (SMILES)	IC50 [1]	inhibition (Jurkat)	inhibition (HCT-15)	inhibition [2]
CC1=C[C@@H]2CC(C)(C)[C@H]1/C=C\c1ccoc12 (relative stereo) [REL-DEHYDROEURYSPONGIN A]	3.6 µM	inactive	inactive	–
CO[C@]12OC(=O)C=C1[C@@H](O)C[C@H]1C(C)=C[C@@H]2CC1(C)C (relative stereo)	–	inactive	inactive	inactive
CC1=C[C@@H]2CC(C)(C)[C@H]1C[C@H](O)C1=CC(=O)O[C@@H]12 (relative stereo)	–	inactive	inactive	inactive
CC1=C[C@@H]2CC(C)(C)[C@H]1C[C@H](O)c1ccoc12 (relative stereo)	–	inactive	inactive	inactive
